Measurements from ChEMBL document CHEMBL4190236, “New arylpyrazoline-coumarins: Synthesis and anti-inflammatory activity” (Eur J Med Chem, 2017).
The source made the active and inactive calls. The rule behind the calls is not given here.

Tests used:
[1] = system: Rattus norvegicus; experiment: Anti-inflammatory activity in Sprague-Dawley rat assessed as inhibition of carrageenan-induced paw edema at 10 mg/kg, po administered 30 mins prior to carrageenan challenge measured after 1 hr relative to control; type: functional
Summary of the method: (§1)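 Male rats given test agent or diclofenac orally at 10 mg/kg, suspended in 0.5% Na CMC, 30 min before 0.1 mL of 1% (w/v) carrageenan injected into right hind paw. Vehicle control received 0.5% sodium CMC. Paw thickness measured at 1, 3 and 5 h. % inhibition calculated from paw oedema of treated versus control group. Table gives n = 5.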

[2] = system: Rattus norvegicus; experiment: Anti-inflammatory activity in Sprague-Dawley rat assessed as inhibition of carrageenan-induced paw edema at 10 mg/kg, po administered 30 mins prior to carrageenan challenge measured after 3 hrs relative to control; type: functional; summary of the method: as §1
[3] = system: Rattus norvegicus; experiment: Anti-inflammatory activity in Sprague-Dawley rat assessed as inhibition of carrageenan-induced paw edema at 10 mg/kg, po administered 30 mins prior to carrageenan challenge measured after 5 hrs relative to control; type: functional; summary of the method: as §1
[4] = target: Transcription factor p65 (Mus musculus) (UniProt Q04207); experiment: Inhibition of LPS-induced NFkB activation in mouse RAW264.7 cells assessed as reduction in nuclear translocation of p65 at 20 uM preincubated for 1 hr followed by LPS stimulation measured after 3 hrs by Western blot method; type: cell-based
[5] = system: RAW264.7; experiment: Anti-inflammatory activity in mouse RAW264.7 cells assessed as inhibition of LPS-induced TNFalpha release at 10 uM preincubated for 1 hr followed by LPS stimulation measured after 24 hrs by ELISA relative to control; type: functional
Summary of the method: (§2)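 RAW264.7 cells (DMEM, 10% FBS, 37 °C, 5% CO2) plated at 7 × 10^4 cells/well and grown 24 h, then serum-starved 2.5 h. Exposed to 10 µM compound for 1 h, then LPS 1 µg/mL for 24 h. TNF-α or IL-6 in the medium quantified by mouse ELISA. Cytokine amount normalized to protein of viable cell pellets. Expressed as % inhibition.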

[6] = system: RAW264.7; experiment: Anti-inflammatory activity in mouse RAW264.7 cells assessed as inhibition of LPS-induced IL-6 release at 10 uM preincubated for 1 hr followed by LPS stimulation measured after 24 hrs by ELISA relative to control; type: functional; summary of the method: as §2
[7] = system: RAW264.7; experiment: Anti-inflammatory activity in mouse RAW264.7 cells assessed as inhibition of LPS-induced TNFalpha release preincubated for 1 hr followed by LPS stimulation measured after 24 hrs by ELISA; type: functional, cell-based
Summary of the method: (§3)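 Serum-starved (2.5 h) RAW264.7 cells were pretreated 1 h with a range of compound concentrations, then given LPS 1 µg/mL for 24 h. TNF-α or IL-6 in the medium was quantified by mouse ELISA and normalized to protein of viable cell pellets.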

[8] = system: RAW264.7; experiment: Anti-inflammatory activity in mouse RAW264.7 cells assessed as inhibition of LPS-induced IL-6 release preincubated for 1 hr followed by LPS stimulation measured after 24 hrs by ELISA; type: functional, cell-based; summary of the method: as §3
[9] = system: RAW264.7; experiment: Cytotoxicity against mouse RAW264.7 cells assessed reduction in cell viability at 10 to 40 uM by MTT assay; type: cell-based; conditions: raw264.7, 40 µM
[10] = system: RAW264.7; experiment: Anti-inflammatory activity in mouse RAW264.7 cells assessed as inhibition of LPS-induced nitric oxide production preincubated for 1 hr followed by LPS stimulation measured after 24 hrs by Griess assay; type: functional, cell-based
Summary of the method: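 Griess nitrite assay. RAW264.7 cells pretreated 1 h with compound, then LPS 1 µg/mL for 24 h. Supernatant mixed 1:1 with Griess reagent, OD read at 540 nm against a NaNO2 standard curve. At least three independent experiments, each in duplicate.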

[11] = system: RAW264.7; experiment: Anti-inflammatory activity in mouse RAW264.7 cells assessed as inhibition of LPS-induced iNOS protein expression preincubated for 1 hr followed by LPS stimulation measured after 24 hrs by Western blot method; type: functional, cell-based
Summary of the method: (§4)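 Cells grown 24 h, serum-starved 2.5 h, pretreated 1 h with compound, then LPS 1 µg/mL for 24 h. Lysed in RIPA on ice, run on 10% SDS-PAGE, transferred to PVDF. Probed overnight at 4 °C with primary antibody for iNOS (130 kDa) or COX-2 (72 kDa), then HRP secondary. β-actin as loading control. At least three independent experiments.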

[12] = system: RAW264.7; experiment: Anti-inflammatory activity in mouse RAW264.7 cells assessed as inhibition of LPS-induced COX2 protein expression preincubated for 1 hr followed by LPS stimulation measured after 24 hrs by Western blot method; type: functional, cell-based; summary of the method: as §4
[13] = system: Rattus norvegicus; experiment: Anti-inflammatory activity in po dosed adjuvant-induced Sprague-Dawley rat arthritis model assessed as reduction in bone destruction administered once daily from day 14 to 28 post-immunization measured by H and E staining based histopathological analysis; type: functional, organism-based
Summary of the method: (§5)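 Male SD rats (180–200 g), 8 per group. Arthritis induced by one intradermal injection of 0.1 mL CFA (heat-killed M. butyricum in paraffin oil, 10 mg/mL) into the right hind paw. Test agent at 45 or 90 mg/kg, aspirin 50 mg/kg, in 0.5% CMC-Na, given intragastrically once daily on days 14–28. Right ankle joints taken at day 28, fixed, EDTA-decalcified, cut at 5 µm and H&E stained.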

[14] = system: Rattus norvegicus; experiment: Anti-inflammatory activity in po dosed adjuvant-induced Sprague-Dawley rat arthritis model assessed as reduction in synovial hyperplasia administered once daily from day 14 to 28 post-immunization measured by H and E staining based histopathological analysis; type: functional, organism-based; summary of the method: as §5
[15] = system: Rattus norvegicus; experiment: Anti-inflammatory activity in po dosed adjuvant-induced Sprague-Dawley rat arthritis model assessed as reduction in inflammatory cell infilteration administered once daily from day 14 to 28 post-immunization measured by H and E staining based histopathological analysis; type: functional, organism-based; summary of the method: as §5
[16] = target: Mitogen-activated protein kinase kinase kinase 7 (Mus musculus) (UniProt Q62073); experiment: Inhibition of LPS-induced TAK1 phosphorylation in mouse RAW264.7 cells preincubated for 1 hr followed by LPS stimulation measured after 30 min by Western blot method
[17] = target: Mitogen-activated protein kinase kinase kinase 7 (Mus musculus) (UniProt Q62073); experiment: Inhibition of TAK1 in mouse RAW264.7 cells assessed as reduction in LPS-induced MAPK p38 phosphorylation preincubated for 1 hr followed by LPS stimulation measured after 30 mins by Western blot method
[18] = target: Mitogen-activated protein kinase kinase kinase 7 (Mus musculus) (UniProt Q62073); experiment: Inhibition of TAK1 in mouse RAW264.7 cells assessed as inhibition of LPS-induced NFkB activation by measuring reduction in nuclear translocation of p65 at 2.5 to 10 uM preincubated for 1 hr followed by LPS stimulation measured after 3 hrs by Western blot method
[19] = target: Mitogen-activated protein kinase kinase kinase 7 (Mus musculus) (UniProt Q62073); experiment: Inhibition of TAK1 in mouse RAW264.7 cells assessed as inhibition of LPS-induced NFkB activation by measuring reduction in nuclear translocation of p65 at 2.5 to 10 uM preincubated for 1 hr followed by LPS stimulation measured after 3 hrs by DAPI staining based immunofluorescence assay

Chain of Mitogen-activated protein kinase kinase kinase 7 (Mus musculus) (Q62073 whole entry, looked up): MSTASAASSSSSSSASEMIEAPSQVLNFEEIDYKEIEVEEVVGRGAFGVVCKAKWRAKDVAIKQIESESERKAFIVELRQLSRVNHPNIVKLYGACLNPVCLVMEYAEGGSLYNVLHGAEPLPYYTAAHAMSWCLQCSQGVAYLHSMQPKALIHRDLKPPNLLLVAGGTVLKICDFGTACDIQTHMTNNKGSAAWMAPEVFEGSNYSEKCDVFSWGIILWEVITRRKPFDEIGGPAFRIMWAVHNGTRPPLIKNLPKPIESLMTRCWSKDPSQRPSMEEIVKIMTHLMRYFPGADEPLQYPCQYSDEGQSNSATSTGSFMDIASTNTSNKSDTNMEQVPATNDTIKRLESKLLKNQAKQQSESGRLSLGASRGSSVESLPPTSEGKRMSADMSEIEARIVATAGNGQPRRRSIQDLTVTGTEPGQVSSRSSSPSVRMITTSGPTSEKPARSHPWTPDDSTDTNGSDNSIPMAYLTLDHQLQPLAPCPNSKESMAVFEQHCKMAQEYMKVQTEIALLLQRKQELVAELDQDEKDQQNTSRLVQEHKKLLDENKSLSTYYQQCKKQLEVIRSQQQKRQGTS
Chain of Transcription factor p65 (Mus musculus) (Q04207 whole entry): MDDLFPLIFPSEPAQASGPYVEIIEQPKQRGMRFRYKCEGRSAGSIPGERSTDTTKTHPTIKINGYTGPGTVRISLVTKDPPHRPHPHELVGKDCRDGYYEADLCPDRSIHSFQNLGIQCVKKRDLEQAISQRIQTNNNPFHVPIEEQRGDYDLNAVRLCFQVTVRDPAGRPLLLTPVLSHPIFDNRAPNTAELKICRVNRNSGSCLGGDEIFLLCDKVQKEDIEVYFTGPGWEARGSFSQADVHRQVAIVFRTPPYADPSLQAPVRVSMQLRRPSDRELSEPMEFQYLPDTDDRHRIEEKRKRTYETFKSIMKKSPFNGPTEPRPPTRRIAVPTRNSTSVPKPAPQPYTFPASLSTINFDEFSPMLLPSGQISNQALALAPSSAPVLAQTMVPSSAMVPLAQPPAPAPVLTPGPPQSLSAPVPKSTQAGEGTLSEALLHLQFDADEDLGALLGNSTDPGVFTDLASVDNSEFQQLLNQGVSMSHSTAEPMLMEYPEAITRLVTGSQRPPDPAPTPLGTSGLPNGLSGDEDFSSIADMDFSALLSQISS

O=C(O)Cc1ccccc1Nc1c(Cl)cccc1Cl [DICLOFENAC]
inhibition in vivo at 10 mg/kg [1]: 41% | inhibition in vivo at 10 mg/kg [2]: 77% | inhibition in vivo at 10 mg/kg [3]: 48%

Cc1ccc(S(=O)(=O)/C=C/C#N)cc1
inhibition [4]: Active

Cc1ccc(-c2cc(C(F)(F)F)nn2-c2ccc(S(N)(=O)=O)cc2)cc1 [CELECOXIB]
inhibition in vivo at 10 mg/kg [1]: 55% | inhibition in vivo at 10 mg/kg [2]: 59% | inhibition in vivo at 10 mg/kg [3]: 61%

COc1ccc(-c2coc3cc(OCC(=O)N4N=C(c5cc6ccccc6oc5=O)CC4c4ccc(C(F)(F)F)cc4)ccc3c2=O)cc1 (stereo not drawn)
inhibition at 10 µM [5]: 40.4% | inhibition at 10 µM [6]: 41.2% | IC50 [7]: 16.8 µM | IC50 [8]: 14.2 µM | Activity [9]: Non-Toxic | Activity [10]: Dose-dependent effect | Activity [11]: Dose-dependent effect | Activity [12]: Dose-dependent effect | Activity [13]: Dose-dependent effect | inhibition in vivo at 10 mg/kg [1]: 49% | inhibition in vivo at 10 mg/kg [2]: 60% | inhibition in vivo at 10 mg/kg [3]: 59% | Activity [14]: Dose-dependent effect | Activity [15]: Dose-dependent effect | inhibition [16]: Dose-dependent effect | inhibition [17]: Dose-dependent effect | inhibition [18]: Active | inhibition [19]: Active

C=CCN(CC=C)CC(=O)N1N=C(c2cc3ccccc3oc2=O)CC1c1ccccc1C(F)(F)F (stereo not drawn)
inhibition [5]: Active | inhibition [6]: Active | inhibition in vivo at 10 mg/kg [1]: 28% | inhibition in vivo at 10 mg/kg [2]: 49% | inhibition in vivo at 10 mg/kg [3]: 45%

O=C(CN1CCCCC1)N1N=C(c2cc3ccccc3oc2=O)CC1c1ccc(C(F)(F)F)cc1 (stereo not drawn)
inhibition [5]: Active | inhibition [6]: Active | inhibition in vivo at 10 mg/kg [1]: 32% | inhibition in vivo at 10 mg/kg [2]: 41% | inhibition in vivo at 10 mg/kg [3]: 36%

CC(C)NCC(=O)N1N=C(c2cc3ccccc3oc2=O)CC1c1ccccc1C(F)(F)F (stereo not drawn)
inhibition in vivo at 10 mg/kg [1]: 17% | inhibition in vivo at 10 mg/kg [2]: 20% | inhibition in vivo at 10 mg/kg [3]: 13%
